Source: the RNAGym collection of RNA variant scans (doi:10.1126/science.aae0568)
Fewer inactive variants are shown than the library holds.

B1: tRNA (parent)
chain: GUUCCGUUGGCGUAAUGGUAACGCGUCUCCCUCCUAAGGAGAAGACUGCGGGUUCGAGUCCCGUACGGAACG

Variants of: B1
Test: yeast fitness relative to wild type (ratio to wild type); higher = fitter; tRNA-Arg(CCU), competitive growth, 37 C, YPD
In short: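 Variants of the tRNA-Arg(CCU) gene were chemically synthesised with a 3% per-site mutation rate across 69 sites and placed at the native genomic locus in Saccharomyces cerevisiae. Six parallel replicates of the pooled strains were competed in YPD at 37°C for 24 hours, and gene amplicons from the start and end populations were read by 100-nucleotide paired-end sequencing. Darwinian fitness relative to wild type was derived from changes in genotype frequencies. Genotypes required ≥ 100 starting reads, and estimates < 0.5 were set to 0.5.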

**Q.** With GUUCCGUUCGCGCAAUGGUAACGCGUCUCCCUCCUAAGGAGAAGACUGCGGGUUCGAGUCCCGUACGGCACG [G9C U13C A69C] as the variant, how does the yeast fitness read?
**A.** 0.564

**Q.** Which yeast fitness does the source give for GUUCCGUUCGCGUAAUGGUAACGCGUCUCCCUCCUAACGAGAAGACUCCGGGUUCGAGUCCCGUACGGAACG [G9C G38C G48C] here?
**A.** 0.582

**Q.** For GUUCCGUUCGCGUAAUCGUAACGCGUGUCCCUCCAAAGGAGAAGACUGAGGGUUCGAGUCCCGUACGGAACG [G9C G17C C27G U35A C49A], which yeast fitness is on record?
**A.** ≤ 0.5

**Q.** Which yeast fitness does the source give for GUUCCGUUCGCGUAAUGGUAACGCGUCUCCCUCCUAAGGAGAACACUGCGGGUUCGAGUCUCGUACGGAACG [G9C G44C C61U] here?
**A.** 0.584

**Q.** Which yeast fitness does the source give for GUUCCGUUCGCGUAAUGGUAACGCGUCUCCCUCCUAAGGACAAGACUGCGGGUUCGAGUCCCGUACGGAACG [G9C G41C] here?
**A.** 0.575

**Q.** With GUUCCGUUCCCGUAAUGGUAACGCGUCUCCCUCCUCAGCAGAAGACUACGGGUUCGAGUCCCGUACGGAACG [G9C G10C A36C G39C G48A] as the variant, how does the yeast fitness read?
**A.** 0.512

**Q.** For GUUCCGUUCGCGUAAUGGUAACACGUCUCCCUCCUCAGGAGAAGACUGCGGGUUCGAGUCCCGUACGGAACG [G9C G23A A36C], which yeast fitness is on record?
**A.** 0.777

**Q.** With GUUCCGUUCGCGUAAUGGUAACGCGUCUCCCUCCUAAGGAGAAGACUGCGGGUUCGAGUCCUGUACGGAACG [G9C C62U] as the variant, how does the yeast fitness read?
**A.** 0.814

**Q.** With GUUCCGUUCGCGUAAUGGCAACGCGUCUCCAUCCUAAGGAGAAGACUGCGGGUUUGAGUCCCGUACGGAACG [G9C U19C C31A C55U] as the variant, how does the yeast fitness read?
**A.** 0.641

**Q.** Which yeast fitness does the source give for GUUCCGUUCGCGUAAUGGGAACGCGUCUCCCUCCUAAGGAGAAGACUGCGGGUUCGAGUCCCGUACGGAACG [G9C U19G] here?
**A.** 0.502

**Q.** Which yeast fitness does the source give for GUUCCGUUCGCAUAAUGGUAAUGUGUCUCCCUCCUAAGGAGAAGACUGCGGGUUCGAAUCCCGUACGGAACG [G9C G12A C22U C24U G58A] here?
**A.** ≤ 0.5

**Q.** For GUUCCGUUCGCGUAAUGGUAACACGUCUCCCUCCUAAGGAGAAGACUGCAGGUUCGAGUCCCGUACGGAACG [G9C G23A G50A], which yeast fitness is on record?
**A.** ≤ 0.5

**Q.** Which yeast fitness does the source give for GUUCCGUUCGCGCAAUGGUAACGCGUCUCCGUCCUAAGGAGAAGACUGCGGGUUCGGGUCCCGUACGGAACG [G9C U13C C31G A57G] here?
**A.** ≤ 0.5

**Q.** For GUUCCGUUCCCGUAAUGGUAACGCGUCUGCCUCCUAAGGAGAAGACUGCGGGUUCGAGUCCCGUACGGAACG [G9C G10C C29G], which yeast fitness is on record?
**A.** ≤ 0.5

**Q.** Which yeast fitness does the source give for GUUCCGUUCGCCUGAUGGUCACGCGUCUCCCUCCUAAGGAGAAGACUGCGGGUUCGAGUCCCGUACGGAACG [G9C G12C A14G A20C] here?
**A.** ≤ 0.5

**Q.** Which yeast fitness does the source give for GUUCCGUUCGCGUAAUGCUAACGCGUCUCCCUCCUAAGGAGAAAACUGCGGGUUCGAGUCCCGUACGGAACG [G9C G18C G44A] here?
**A.** 0.526

**Q.** With GUUCCGUUCCCGUAAUGGUAACGCGUCUCCCUCCUAAGGAGAAGACUGCGGGUUCGAGUCCCGUACGGGGCG [G9C G10C A69G A70G] as the variant, how does the yeast fitness read?
**A.** ≤ 0.5

**Q.** With GUUCCGUUCGCGUAAGGGUAACGCGUCUACCUCCUAAGGAGAAGACUGCGGGUUCGAGUCCCGUACGGAACG [G9C U16G C29A] as the variant, how does the yeast fitness read?
**A.** ≤ 0.5

**Q.** Which yeast fitness does the source give for GUUCCGUUCGCGUAACGGUAACGCGUCUCCCUCCUAAGGAGAAGACUGCGGGUUCGAGUCCCGUACGGAACG [G9C U16C] here?
**A.** 0.731

**Q.** For GUUCCGUUCGCGAAAUGGUAACGCAUCUCCCUCCUAAGGCGAAGACUGCGGGUUCGAGUCCCGUACCGAACG [G9C U13A G25A A40C G67C], which yeast fitness is on record?
**A.** ≤ 0.5

**Q.** For GUUCCGUUCGCGUAAUGGUAACGCGUCUCCCUCCUAAGGAGAAGACUCCGGGUUCGAAUCCCGUACGGAUCG [G9C G48C G58A A70U], which yeast fitness is on record?
**A.** 0.552

**Q.** Which yeast fitness does the source give for GUUCCGUUCGCGGAAUGGUAACGCGUCCCCCUCCUAAGGACACGUCUGGGGGGUCGAGUCCCGUACGGCACG [G9C U13G U28C G41C A43C A45U C49G U53G A69C] here?
**A.** 0.611

**Q.** For GUUCCGUUCGCGUAAUGGCAACGCGUCUCCCUCCUAAGGAGAAGACUGCGGGUUCGAGUCCCGUACGGUACG [G9C U19C A69U], which yeast fitness is on record?
**A.** 0.656

**Q.** For GUUCCGUUCGCGUAAUGGUAACACGUCUCCCUCCUAAGGCAAAGACUGCGGGUUGGAGUCCCGUACGGAACG [G9C G23A A40C G41A C55G], which yeast fitness is on record?
**A.** ≤ 0.5

**Q.** With GUUCCGUUCGCGUAAUGGUAACGCGUCUCCCUCCUAACGAGAAGACUGCGGGUUCGAGUCCCGUACGGAACG [G9C G38C] as the variant, how does the yeast fitness read?
**A.** 0.546

**Q.** Which yeast fitness does the source give for GUUCCGUUCGCGUAAUGGUAACGCGACUCCCUCCUAAGGCGAAGACUGCGGGUUUGAGUCCCGUAAGGUACG [G9C U26A A40C C55U C66A A69U] here?
**A.** ≤ 0.5

**Q.** For GUUCCGUUCGCGUAAAGGUAACGUGUCUCUCUCCUAAGGAGAAGACUGCGGGUUCGAGUCCCGUACGGAACG [G9C U16A C24U C30U], which yeast fitness is on record?
**A.** 0.533

**Q.** Which yeast fitness does the source give for GUUCCGUUCGCGUAAUGGUAACGCGUCUCCCUCCUAAGGAGAAGACUACGGGUUCGAGUCCCGUACGGAACG [G9C G48A] here?
**A.** 0.705

**Q.** With GUUCCGUUCGCGUAAUGGCAACGCGUCUCCCUCCUAAGGAGAAGACUAUGGGUUCGAGUCCCGUACGGAACG [G9C U19C G48A C49U] as the variant, how does the yeast fitness read?
**A.** 0.634

**Q.** For GUUCCGUUCGCGUAACGGUAACGCGUCUCCCUCCUAAGGAGAAGACUGCGCGUUCGAGUCCCGUACGGAACG [G9C U16C G51C], which yeast fitness is on record?
**A.** ≤ 0.5

**Q.** For GUUCCGUUCGCGUAAUGGUAACGCGUCUCCCUCCUAAGGAGAAGACUGCGCAUUCGAGUCCCGUACGGAACG [G9C G51C G52A], which yeast fitness is on record?
**A.** ≤ 0.5

**Q.** Which yeast fitness does the source give for GUUCCGUUCCCGUAAUGGUAACGCGUCUCCCUCCUAAGGAGAAGACAGCGGGUUCGAGUCCCGUACGGAACG [G9C G10C U47A] here?
**A.** ≤ 0.5

**Q.** Which yeast fitness does the source give for GUUCCGUUCGCGUAAUGGUAACGCGUCUCCCUCCUAAGGAGAAGACUGCGGGUUCGAGUCCCGUAGGGAACG [G9C C66G] here?
**A.** 0.547

**Q.** For GUUCCGUUCGCGUAACGGUAACGCGUCUCUCUCCUAAGGAGAAGACUGCGGGUUCGAGAGCCGUACGGAACG [G9C U16C C30U U59A C60G], which yeast fitness is on record?
**A.** ≤ 0.5

**Q.** For GUUCCGUUCGCGUAAUAGUAACGCGUCUCCCUCCUAAGGAGAAGACUGCGGGUUCGAGUCCCGUAUGGAACG [G9C G17A C66U], which yeast fitness is on record?
**A.** ≤ 0.5

**Q.** For GUUCCGUUCGCGUAAUGGUAACCCGUCUCCCUCCUAAGGAGAAGACUGCGGGUUCGAGUCCCGUACGGAACG [G9C G23C], which yeast fitness is on record?
**A.** 0.573

**Q.** Which yeast fitness does the source give for GUUCCGUUCGCGUAAUGGUAACGCGUCUCCCUCCUAAGCAAAUGACUGCGGGUUCGAGUCCCGUACGGAACG [G9C G39C G41A A43U] here?
**A.** ≤ 0.5

**Q.** With GUUCCGUUCGCGUAAUGGUAACACGUCUCCCUCCUAAGGAGAUGACUGCGGGUUCGUGUCCCGUACGGAACG [G9C G23A A43U A57U] as the variant, how does the yeast fitness read?
**A.** 0.561
